# PG9 Ab binder = binds the HIV-1 gp120 antibody PG9. TR-FRET gp120-PG9 antibody binding. AID 624416. inhibition, % at 6.7 µM. hit rate 0.43% among 360,000; in the data active means inhibition above about 8.5%
# Rev-erbA mod = Rev-erb alpha (human) modulation; AID 1259318; activity, % at 10 µM; P20393; hit rate 0.79% among 370,000; Rev-erbα–FITC-DNA binding, fluorescence polarization, 90 min;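 active means activity above about 14%, limit read from the data; passing the limit was not always enough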;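 further: 0% = DMSO wells with 35 nM protein and 100% = DMSO wells with 750 nM protein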
# Target sequence (P20393 whole entry, looked up): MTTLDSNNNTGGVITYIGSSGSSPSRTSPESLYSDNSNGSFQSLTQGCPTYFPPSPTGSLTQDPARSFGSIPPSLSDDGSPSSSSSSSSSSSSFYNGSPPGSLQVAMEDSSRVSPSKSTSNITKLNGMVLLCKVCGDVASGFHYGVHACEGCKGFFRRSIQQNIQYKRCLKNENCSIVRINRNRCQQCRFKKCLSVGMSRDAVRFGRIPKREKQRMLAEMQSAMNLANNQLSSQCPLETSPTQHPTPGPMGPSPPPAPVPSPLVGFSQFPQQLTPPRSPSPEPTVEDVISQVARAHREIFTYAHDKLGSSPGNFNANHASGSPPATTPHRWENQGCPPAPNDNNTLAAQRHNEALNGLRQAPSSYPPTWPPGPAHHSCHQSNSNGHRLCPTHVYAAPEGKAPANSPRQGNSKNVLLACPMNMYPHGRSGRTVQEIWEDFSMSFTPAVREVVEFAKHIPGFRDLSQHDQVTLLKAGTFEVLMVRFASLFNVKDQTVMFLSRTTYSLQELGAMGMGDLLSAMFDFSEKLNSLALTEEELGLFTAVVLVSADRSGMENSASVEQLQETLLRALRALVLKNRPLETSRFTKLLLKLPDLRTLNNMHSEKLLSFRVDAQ
# CR mimetic SO = yeast age-related superoxide inhibition as caloric restriction mimetic | AID 2690 | S. cerevisiae aged cells, superoxide DHE fluorescence; active compounds read low | hit rate 0.18% among 330,000 | superoxide response (% of plate mean), % at 10 µM;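 active means superoxide response under a set limit, about three screen SD below normal, cut at about 65% in these data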;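 further: yeast aged for seven days with compound at 30 °C before DHE staining; 100% = average MFI of all compound-treated wells on the plate with controls excluded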
# Rce1 inhib = inhibitors of yeast Ras-converting enzyme | Q03530 | yeast membranes, quenched prenylated peptide cleavage fluorescence | calls only | hit rate 0.27% among 290,000 | AID 2563;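 active means fall in fluorescence gain of 50% or more versus controls, with final raw signal at or below 3038400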;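 further: plate controls were neutral control wells for no effect and wells lacking membranes for full effect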
# UCH37 inh = inhibitors of human deubiquitinating enzyme UCH37 | hit rate 0.33% among 330,000 | inhibition, % (test concentration not listed) | purified proteasome/UCH37, Ub-AMC cleavage fluorescence | AID 588478;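 active means mean inhibition over replicate wells above about 20%, limit read from the data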;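 further: 0% = compound-free wells with enzyme and 100% = wells lacking proteasome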
#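 Test system – human UCH37 enzyme supplied as purified proteasome complex · Incubation – 30 min preincubation with enzyme, 25 min cleavage at room temperature · Detection – AMC fluorescence from Ub-AMC cleavage, excitation 355 nm, emission 460 nm · Benchmarks – no-proteasome wells (full inhibition) and compound-free wells (no inhibition)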
# MIN6 prolif = inducers of beta-cell replication in MIN6 cells; MIN6 cells proliferation, ATPlite luminescence, 48 h; cells starved in 0.2% serum; 100% = growth in 10% serum; proliferation, % at 10 µM; hit rate 0.29% among 330,000; AID 2380;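 active means compounds whose signal lies at least 3.5 SD above the mean of all wells on their plate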;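 further: 0% = DMSO-treated cells in low-serum medium and 100% = 10% serum control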
# CR mimetic CP = confirmation of caloric restriction mimetics inhibiting yeast age-related superoxide | S. cerevisiae aging, superoxide DHE fluorescence; active compounds read low | superoxide response (% of plate), % at 10 µM | shares compounds with CR mimetic SO | hit rate 1% among 850;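 active means superoxide signal below 65% of the plate average of sample wells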;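 further: cells aged with compound for 7 days at 30 degrees C before staining; 100% equals mean DHE fluorescence of all compound wells on the plate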
# DHE counter = counter-screen for compounds affecting DHE oxidation and fluorescence in yeast | fluorescence response, % at 10 µM | 850 tested, under 10 active | S. cerevisiae BY4741, flow cytometry; active compounds read low | shares compounds with CR mimetic SO;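 active means fluorescence response below 15%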;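 further: percent of the mean fluorescence averaged over all compound wells on the plate; lower means stronger quenching of DHE signal or ROS scavenging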
# Numbers without * were called inactive; i = inactive; x = not tested or not shown; ! = a repeat was not active. An excerpt weighted towards active compounds, which were near 1.9% of everything screened.
SMILES,PG9 Ab binder,Rev-erbA mod,CR mimetic SO,Rce1 inhib,UCH37 inh,MIN6 prolif,CR mimetic CP,DHE counter
CN(N=Cc1ccncc1)c1cnn(-c2ccc(F)c(Cl)c2)c(=O)c1Cl,x,x,x,x,0.2,x,x,x
CN(C)N=Nc1ccc(S(=O)(=O)N=C(O)c2ccccc2)cc1,x,x,x,x,12.2,x,x,x
COc1ccc(NC(C)=O)cc1NC(=O)CSc1nnc(-c2ccc(F)cc2)n1N,-1.6,6.9,93.4,i,5.5,-3.6,111.3,106.4
Cc1ccc(NC2CNC(=O)NC2=O)cc1C (centres undefined),-0.7,-2.0,x,x,2.3,x,x,x
Cc1cc(NC(=O)CSc2nnc(-c3ccc(S(=O)(=O)N4CCCC4)cc3)n2C)no1,-0.2,1.1,51.1*,i,7.3,-2.5,89.8,108.2
CCOc1ccc2nc(SCC(=O)c3ccc(O)cc3O)sc2c1,0.7,-14.4,50.1*,i,2.8,2.8,101.3,94.1
Oc1c(C=C2N=c3ccccc3=N2)sc(=S)n1-c1ccccc1,0.2,3.0,133.0,i,11.1,-0.8,x,x
C=CCNC(=S)NN=Cc1ccc(C)cc1C,x,x,x,x,3.0,x,x,x
Cc1nn(-c2cccc(C(F)(F)F)c2)c(Cl)c1C=NNc1cccc(C(=O)O)c1,x,x,x,x,5.7,x,x,x
CCN(CC)c1ccc(C=NNC(=O)c2ccoc2C)cc1,x,x,x,x,-124.1,x,x,x
Cc1ccccc1NCC(=O)NN=Cc1ccc([N+](=O)[O-])s1,x,x,x,x,6.8,x,x,x
O=C(NC1CCCCC1)c1cc([N+](=O)[O-])ccc1N1CCCC1,-2.1,0.5,96.3,i,5.5,-1.1,x,x
Cc1ccc(NC2=CC(=O)CC(C)(C)C2)cc1Cl,-2.7,2.8,97.5,i,-0.2,0.1,x,x
C=C(C)CNC(=S)NNC(=O)CCn1c2ccc(Cl)cc2c2cc(Cl)ccc21,2.6,1.9,106.0,i,3.5,-5.6,107.6,90.1
COc1ccc(CNC(=O)c2c(C)oc3c2C(=O)c2ccccc2C3=O)cc1,1.2,10.1,128.1,i,10.6,-6.3,x,x
O=C1N/C(=N/N=Cc2ccccc2O)SC1Cc1ccc(F)cc1 (centres undefined),x,x,x,x,-7.8,x,x,x
COc1cc(C=Nn2c(-c3ccc4c(c3)NC(=O)CO4)csc2=Nc2cccc(C)c2)ccc1O,x,x,x,x,-0.1,x,x,x
O=C(Nc1ccc2nc3ccccc3nc2c1)c1ccccc1,-6.2,1.0,46.5*,i,-8.1,x,59.1*,94.2
Cc1ccc(-n2cc(-c3ccccc3)c3c(NN4CCOCC4)ncnc32)cc1,0.6,-1.5,62.2*,i,1.6,-3.5,88.0,101.0
Cc1nc(N)sc1C(=O)NN=Cc1ccc([N+](=O)[O-])cc1,x,x,x,x,4.5,x,x,x
CCN(CC)c1ccc(C=NNC(=O)c2cccc(N3CCCC3=O)c2)cc1,x,x,x,x,-12.1,x,x,x
Cc1nc2ccccc2c(=O)n1/N=C/c1cc(Br)ccc1O,0.4,-0.3,64.0*,i,x,1.8,106.0,103.6
CC1(C)CC(=O)C=C(Nc2ccc(F)c(Cl)c2)C1,-1.2,-7.4,62.2*,i,5.8,-3.2,98.9,94.6
COC(=O)c1cccc2nc3c(C(C)O)cccc3nc12 (centres undefined),-6.6,-0.7,50.0*,i,6.9,-0.7,65.9,113.0
C#Cc1cccc(C(=O)N2CCCC(Nc3cccc(F)c3)C2)c1 (centres undefined),-0.7,1.4,102.8,i,0.3,-2.4,x,x
SMILES,PG9 Ab binder,Rev-erbA mod,CR mimetic SO,Rce1 inhib,UCH37 inh,MIN6 prolif,CR mimetic CP,DHE counter
O=C(O)c1ccc(NN=Cc2ccc(-c3ccccc3Cl)o2)cc1,x,x,x,x,-35.3,x,x,x
O=C(NCC(=O)N(CC1CCCO1)C(C(=O)NC1CCCCC1)c1ccc(F)cc1)c1ccco1 (centres undefined),1.2,-1.8,99.8,i,-1.5,0.7,x,x
COc1ccc(CC(=O)OCC(=O)Nc2cc(Cl)ccc2C)cc1,0.3,-2.1,63.4*,x,5.5,3.5,97.9,92.2
COc1cccc(C(=O)NN=C(CCC(=O)O)c2ccccc2)c1,x,x,x,x,4.8,x,x,x
CN(C(=O)COc1cc(=O)n(C)c2ccccc12)c1ccc(Cl)cc1,0.5,2.1,108.6,i,x,6.4,x,x
CC(C)(C)n1nc(-c2ccc(F)cc2)c2c(N)ncnc21,-0.5,-8.4,32.0*,i,4.3,-4.1,72.3,93.1
Cc1noc(C)c1C(=O)N(CC(C)C)c1nc2ccccc2s1,-0.2,2.2,60.8*,i,0.8,2.5,90.0,91.3
COc1ccc(C(=O)ON=C(C)c2cnccn2)cc1,x,x,x,x,1.4,x,x,x
COCc1c(C(=O)NN=Cc2cccs2)nnn1-c1nonc1N,x,x,x,x,1.3,x,x,x
CCc1cc2c(nc1CC)CCN(CCC(C)=NO[C@@H](C)c1cc(-c3c(C)cc(C)cc3C)no1)C2,x,x,x,x,5.1,x,x,x
COc1cccc(OC)c1C(=O)OCC(=O)NCC(C)C,-2.4,2.1,105.0,i,5.7,-0.6,x,x
O=C(COC(=O)c1cc(S(=O)(=O)N2CCOCC2)cs1)c1ccccc1,1.3,-4.5,64.5*,i,0.0,-1.1,108.5,111.9
COc1ccc(N2C(=O)C(CC(N)=O)N(NC(=O)c3cccc(OC)c3)C2=S)cc1 (centres undefined),0.6,1.5,87.4,i,3.4,2.9,x,x
O=C(NN=Cc1cccnc1)C(O)(c1ccccc1)c1ccccc1,x,x,x,x,1.9,x,x,x
CC(=O)Nc1ccc(NC(=O)c2ccc(Cl)nc2)cc1,0.3,1.1,98.1,i,4.1,-0.5,x,x
CCOc1ccc(NN=C(C#N)C(N)=O)cc1,x,x,x,x,11.5,x,x,x
CCOc1cc(C)c(S(=O)(=O)N2CCCC2)cc1C,0.6,2.3,64.5*,i,4.3,-3.0,88.8,105.9
O=C(c1ccc(-n2cccn2)cc1)N1CCc2c([nH]c3ccccc23)C1c1ccccn1 (centres undefined),-0.4,4.3,97.2,i,2.6,-0.4,x,x
Cc1[nH]c2ccccc2c1N=Nc1ccccc1F,-2.1,2.8,64.7*,i,5.7,-2.5,90.9,98.3
NC(=O)CC1C(=O)N(c2ccc(Cl)cc2)C(=S)N1NC(=O)c1cccc(F)c1 (centres undefined),-0.9,3.2,20.9*,i,0.9,0.5,98.8,106.8
Cc1c(NS(=O)(=O)c2ccccc2)cc(Cl)c(O)c1C,-0.5,2.3,142.3,i,5.1,-6.1,88.6,99.7
O=c1c2ccccc2ncn1Cc1ccccc1,-2.0,-5.9,57.1*,i,1.5,2.9,97.8,94.8
C=CCNC(=S)NCC,-1.0,-8.4,65.1*,i,x,-2.0,97.8,96.5
CCCn1c(N)c(C(=O)CSc2nc(C)cs2)c(=O)[nH]c1=O,0.6,-6.8,95.2,i,0.9,-1.3,x,x

# Screens from PubChem BioAssay.
